# Measurements as given in ChEMBL document CHEMBL4342526, “Exploration of the Structural Space in 4(3H)-Quinazolinone Antibacterials” (J Med Chem, 2020).
# Tests used:
# Staphylococcus aureus [1] = assay: Antibacterial activity against clindamycin/erythromycin/spectinomycin-resistant mec-positive Staphylococcus aureus NRS70 measured after 16 to 20 hrs by microdilution method; assay type: functional
# In short: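 CLSI broth microdilution; two-fold serial compound dilutions in triplicate in cation-adjusted Mueller–Hinton broth with 2% NaCl, inoculum 5 × 10^5 CFU/mL; 37 °C for 16–20 h; MIC = lowest concentration with no visible growth.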
# HeLa = assay: Cytotoxicity against human HeLa cells assessed as reduction in cell viability measured after 16 hrs by XTT assay; assay type: cell-based
# In short: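 HeLa cells (ATCC CCL-2), run in triplicate. Viability was read by XTT, and IC50 was obtained by nonlinear regression.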
# [2] = tested on: Staphylococcus haemolyticus; assay: Antibacterial activity against Staphylococcus haemolyticus ATCC 29970 measured after 16 to 20 hrs by microdilution method; assay type: functional
# In short: (§1)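 CLSI broth microdilution: two-fold serial dilutions in triplicate in cation-adjusted Mueller–Hinton broth with 2% NaCl, inoculum 5 × 10^5 CFU/mL, incubated at 37 °C for 16–20 h. MIC is the lowest concentration preventing visible growth.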
# Streptococcus pneumoniae = assay: Antibacterial activity against Streptococcus pneumoniae ATCC 49619 measured after 16 to 20 hrs by microdilution method; assay type: functional; in short: as §1
# Clostridioides difficile = assay: Antibacterial activity against Clostridium difficile ATCC 43255 measured after 16 to 20 hrs by microdilution method; assay type: functional
# Bacillus cereus = assay: Antibacterial activity against Bacillus cereus ATCC 13061 measured after 16 to 20 hrs by microdilution method; assay type: functional; in short: as §1
# Enterococcus faecalis = assay: Antibacterial activity against Enterococcus faecalis ATCC 29212 measured after 16 to 20 hrs by microdilution method; assay type: functional; in short: as §1
# [3] = Selectivity index, ratio of IC50 for human HeLa cells to MIC for clindamycin/erythromycin/spectinomycin-resistant mec-positive Staphylococcus aureus NRS70; assay type: toxicity
# In short: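 HeLa cytotoxicity by XTT assay in triplicate, IC50 by nonlinear regression; ratio IC50 over broth microdilution MIC against NRS70.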
# [4] = Protein binding in human plasma at 10 uM measured after 6 hrs UV-UPLC based rapid equilibrium dialysis method; assay type: ADME, cell-free
# In short: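 Rapid equilibrium dialysis: human plasma was cleared by centrifugation and spiked from a 1 mM DMSO stock to a final 10 μM, against 0.1 M PBS pH 7.4. Dialysis ran 6 h at 37 °C with orbital shaking. Buffer (free) and plasma (total) aliquots were mixed with internal standard in acetonitrile and measured by UPLC-UV at 285 nm. B% = (Cp−Cf)/Cp×100.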
# [5] = Volume of distribution in ICR mouse at 10 mg/kg, iv by UV-UPLC analysis; assay type: ADME, organism-based; conditions: in vivo
# In short: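 Female ICR mice, 6–8 weeks old, 20–25 g. Each received 50 μL by tail-vein injection (5 or 10 mg/kg) of a filter-sterilized 2 or 4 mg/mL solution in 20% DMSO/10% Tween-80/70% water. Terminal blood was collected and plasma harvested by centrifugation. Plasma was precipitated with acetonitrile containing internal standard, and the supernatant was analyzed by C18 UPLC with UV detection at 285 nm.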
# [6] = AUC (0 to infinity) in ICR mouse at 10 mg/kg, po administered via gavage by UV-UPLC analysis; assay type: ADME, organism-based; set-up: dose 10 mg/kg, route oral, time infinity; conditions: in vivo
# [7] = Elimination half life in ICR mouse at 10 mg/kg, po administered via gavage by UV-UPLC analysis; assay type: ADME, organism-based; conditions: in vivo, read-out: beta t1/2 (converted)
# [8] = Oral bioavailability in ICR mouse at 10 mg/kg administered via gavage by UV-UPLC analysis; assay type: ADME, organism-based; conditions: in vivo
# [9] = Time at which plasma concentration stays above in vitro MIC for clindamycin/erythromycin/spectinomycin-resistant mec-positive Staphylococcus aureus NRS70 in ICR mouse at 10 mg/kg, iv; assay type: ADME, organism-based; conditions: in vivo
# In short: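 Female ICR mice given single iv tail-vein dose (50 μL of 2 or 4 mg/mL in 20% DMSO/10% Tween-80/70% water); terminal blood at 5, 40 min, 2, 4, 8 h, n = 2 per time point; plasma acetonitrile-precipitated with internal standard, UPLC-UV 285 nm on C18; time above MIC read from concentration profile.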
# Staphylococcus aureus [10] = assay: […] activity against clindamycin/erythromycin/spectinomycin-resistant mec-positive Staphylococcus aureus NRS70 incubated for 16 to 20 hrs followed by re-plating on agar plate; assay type: functional; conditions: read-out: MBC99.9
# [11] = target: T1, MecA (Staphylococcus aureus) (UniProt Q7DHH4); assay: Binding affinity to PBP2a in clindamycin/erythromycin/spectinomycin-resistant mec-positive Staphylococcus aureus NRS70 assessed potentiation of piperacillin and tazobactam-induced bactericidal activity by measuring log reduction in bacterial count at 0.5 times MIC measured after 24 hrs by time-kill assay
# T1 sequence (whole entry): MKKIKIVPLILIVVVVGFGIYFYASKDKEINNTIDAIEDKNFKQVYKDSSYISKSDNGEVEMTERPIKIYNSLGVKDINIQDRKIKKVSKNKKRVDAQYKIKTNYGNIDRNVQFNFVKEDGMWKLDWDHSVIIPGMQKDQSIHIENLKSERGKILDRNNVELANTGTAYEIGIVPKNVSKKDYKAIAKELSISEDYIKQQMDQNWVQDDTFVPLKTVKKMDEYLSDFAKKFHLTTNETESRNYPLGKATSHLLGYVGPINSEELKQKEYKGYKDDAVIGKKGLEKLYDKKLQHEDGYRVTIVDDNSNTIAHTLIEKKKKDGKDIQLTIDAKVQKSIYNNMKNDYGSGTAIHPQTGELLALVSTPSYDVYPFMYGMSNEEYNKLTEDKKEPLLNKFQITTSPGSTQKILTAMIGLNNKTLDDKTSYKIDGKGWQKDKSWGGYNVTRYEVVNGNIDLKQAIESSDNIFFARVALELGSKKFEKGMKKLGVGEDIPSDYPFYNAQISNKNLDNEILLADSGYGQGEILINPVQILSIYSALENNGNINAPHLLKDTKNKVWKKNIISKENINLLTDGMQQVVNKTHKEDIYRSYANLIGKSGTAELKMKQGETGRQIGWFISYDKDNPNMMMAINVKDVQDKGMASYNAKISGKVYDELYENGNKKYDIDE
# Staphylococcus aureus [12] = assay: (§2) Potentiation of piperacillin and tazobactam-induced bactericidal activity against methicillin resistant Staphylococcus aureus NRS70 infected in ICR mouse model of neutropenic thigh infection assessed as log reduction in bacterial count in thigh at 20 mg/kg, sc administered at 8 hrs interval for 3 times starting from 1 hr post infection and measured 24 hrs post infection; assay type: functional
# In short: (§3)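 Neutropenic ICR mouse thigh model as above (cyclophosphamide 200 mg/kg ip days −4 and −1; NRS70 1 × 10^6 CFU/mL, 0.1 mL im right thigh); compound given with piperacillin 12 mg/kg plus tazobactam 1.5 mg/kg, sc in 10% DMSO/90% water every 8 h ×3 from 1 h; thigh CFU at 24 h; n = 8; mean ± SEM, ANOVA/Tukey.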
# Staphylococcus aureus [13] = assay: as §2, with “40” for “20”; assay type: functional; in short: as §3
smiles,measurement,setting,value
N#Cc1ccc(/C=C/c2nc3ccccc3c(=O)n2-c2cc(C(=O)O)ccc2F)cc1,MIC,Staphylococcus aureus [1],0.5 µg/mL
same,IC50,HeLa,62 µg/mL
same,MIC,[2],4 µg/mL
same,MIC,Streptococcus pneumoniae,8 µg/mL
same,MIC,Clostridioides difficile,128 µg/mL
same,MIC,Bacillus cereus,> 128 µg/mL
same,MIC,Enterococcus faecalis,> 128 µg/mL
same,selectivity ratio,[3],124
same,PPB,[4],95.4%
same,Vd,[5],0.19 L/kg
same,AUC(0-inf),[6],16800 ng·h/mL
same,half-life,[7],11.2 h
same,F,[8],65%
same,T>MIC,[9],4 h
same,MBC,Staphylococcus aureus [10],> 128 µg/mL
same,log(activity),[11],> 3
same,log(activity),Staphylococcus aureus [12],0.75
same,log(activity),Staphylococcus aureus [13],1.33
